The target of data set [1] is Toll-like receptor 2 (Homo sapiens, UniProt O60603). Kind of data set: Agonist activity at human TLR2 expressed in HEK293 cells assessed as NF-kappaB induction measured soluble alkaline phosphatase after 12 hrs by spectrophotometric analysis. It counts as functional, cell-based. In outline:
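HEK-Blue cells (HEK293 stably transfected with human TLR2 and NF-κB-driven secreted alkaline phosphatase) kept in selection medium with zeocin and normocin; seeded ~10^5 cells/mL, grown to confluency, then stimulated 12 h with serially diluted compounds. Supernatant sAP read spectrophotometrically at 620 nm using an alkaline phosphatase-specific chromogen in the detection medium.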

A short description of data set [2]: Upregulation of p38 MAPK expression in […] […] by flow cytometric analysis. It counts as functional, cell-based. As to conditions: Homo sapiens. In short, it runs like this:
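Heparinized fresh human whole blood exposed to graded compound concentrations in saline for 15 min at 37 °C. Red cells lysed and leukocytes fixed in one step, then permeabilized in ice-cold methanol 30 min. Stained with PE anti-phospho-p38MAPK (pT180/pY182, α/β/γ/δ isoforms). Single-colour PE flow cytometry on 20,000 gated events.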

A short description of data set [3]: Upregulation of CD11b expression in human […] by flow cytometric analysis. It counts as functional, cell-based. In short, it runs like this: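 Fresh heparinized or anticoagulated human whole blood from healthy adults, incubated with graded compound dilutions 1 h at 37 °C, with saline negative controls. Kept on ice 15 min, then stained with anti-CD11b on ice 30 min so only surface CD11b was labelled. Red cells lysed and leukocytes fixed in one step; PE single-colour flow cytometry on 20,000 gated events.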

Data set [4] is described as follows: Aqueous solubility of the compound. It counts as physicochemical. Conditions: buffer.

Calls of active or inactive are those of the source. The rule behind the calls is not given here. Some results are limits rather than exact numbers.

Toll-like receptor 2, sequence (O60603 whole entry): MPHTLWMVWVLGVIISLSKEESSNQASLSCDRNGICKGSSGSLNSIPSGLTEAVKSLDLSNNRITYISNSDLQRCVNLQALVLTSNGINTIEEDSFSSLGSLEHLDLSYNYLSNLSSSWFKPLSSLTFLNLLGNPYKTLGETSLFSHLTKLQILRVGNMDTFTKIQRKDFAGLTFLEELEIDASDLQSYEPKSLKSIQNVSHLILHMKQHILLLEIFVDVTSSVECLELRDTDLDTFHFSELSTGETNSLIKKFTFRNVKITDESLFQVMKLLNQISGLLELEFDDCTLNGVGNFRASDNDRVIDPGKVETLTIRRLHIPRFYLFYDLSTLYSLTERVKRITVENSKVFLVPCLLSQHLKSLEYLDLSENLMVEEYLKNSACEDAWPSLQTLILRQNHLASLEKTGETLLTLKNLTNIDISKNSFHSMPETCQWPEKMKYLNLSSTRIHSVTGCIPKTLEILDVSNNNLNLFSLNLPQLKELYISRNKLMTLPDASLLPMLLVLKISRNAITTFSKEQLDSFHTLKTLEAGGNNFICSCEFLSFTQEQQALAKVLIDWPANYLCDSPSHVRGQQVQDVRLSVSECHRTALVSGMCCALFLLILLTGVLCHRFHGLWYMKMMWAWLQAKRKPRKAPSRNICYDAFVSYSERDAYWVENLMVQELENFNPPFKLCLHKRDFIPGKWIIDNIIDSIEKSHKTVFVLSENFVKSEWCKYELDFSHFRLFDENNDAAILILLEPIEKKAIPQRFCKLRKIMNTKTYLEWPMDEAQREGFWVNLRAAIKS

Consider `CCCCCCCCCCCC(=O)OC[C@H](CSC[C@H](N)C(=O)N[C@@H](CO)C(=O)O)OC(=O)CCCCCCCCCCC`, for which the EC50 in data set [1] stood at 6.48 nM.

On to `CCCCCCCCCCCCCCCC(=O)OC[C@H](C[Se]C[C@H](N)C(=O)N[C@@H](CO)C(=O)OC)OC(=O)CCCCCCCCCCCCCCC`, for which the EC50 in data set [1] stood at 0.26 nM.

As for `CCCCCCCCCCCCCCCCOC(=O)CSC[C@H](N)C(=O)N[C@@H](CO)C(=O)OC`, the EC50 in data set [1] is above 1000 nM.

Regarding `CCCCCCCCCCCCCCCC(=O)OC[C@H](CSC(C)(C)[C@@H](N)C(=O)N[C@@H](CO)C(=O)OC)OC(=O)CCCCCCCCCCCCCCC`, in data set [1], the EC50 is above 1000 nM.

Consider `CCCCC/C=C\C/C=C\CCCCCCCC(=O)OC[C@H](CSC[C@H](N)C(=O)NCC(=O)OC(C)C)OC(=O)CCCCCCC/C=C\C/C=C\CCCCC`, for which the EC50 in data set [1] is 1 nM.

With `CC/C=C\C/C=C\C/C=C\CCCCCCCC(=O)OC[C@H](CSC[C@H](N)C(=O)NCC(=O)OC(C)C)OC(=O)CCCCCCC/C=C\C/C=C\C/C=C\CC`, the EC50 in data set [1] came out at 0.87 nM.

Regarding `CCCCCCCCCCCCCCCC(=O)OCCSC[C@H](N)C(=O)N[C@@H](CO)C(=O)OC`, the EC50 in data set [1] turned out to be 4.44 nM. The outcome in data set [2] and in data set [3] was Active.

Take `CCCCCCCCCCCCCCCC(=O)OC[C@@H](O)CSC[C@H](N)C(=O)N[C@@H](CO)C(=O)O`: the EC50 in data set [1] stood at 1.95 nM.

With `CCCCCCCCCCCCCCCC(=O)OC[C@H](CSC[C@H](NC(=O)CC[C@H](N)C(=O)O)C(=O)NCC(=O)OC(C)C)OC(=O)CCCCCCCCCCCCCCC`, the EC50 in data set [1] was above 1000 nM.

Turning to `CCCCCCCCCCCCCCCC(=O)O[C@H](CO)CSC[C@H](N)C(=O)N[C@@H](CO)C(=O)O`, the EC50 in data set [1] amounted to 1.86 nM.

For `CCCCCCCCCCCCCCCC(=O)O[C@H](COC(=O)CNCCCOCCOCCOCCCN)CSC[C@H](N)C(=O)N[C@@H](CO)C(=O)O`, the EC50 in data set [1] was found to be 1.55 nM. Further, in data set [4], the solubility entry is reported as “soluble”.

Regarding `CCCCCCCCCCCCCCCC(=O)O[C@H](COC(=O)CNCCCOCCOCCOCC)CSC[C@H](N)C(=O)N[C@@H](CO)C(=O)O`, the EC50 in data set [1] stood at 2.11 nM. The solubility result in data set [4] was “soluble”.

On to `CCOCCOCCOCCCNCC(=O)OC[C@H](CSC[C@H](N)C(=O)N[C@@H](CO)C(=O)O)OC(=O)CNCCCOCCOCCOCC`, for which the EC50 in data set [1] was above 1000 nM.

For `CCCCCCCCCCCCCCCC(=O)OC[C@H](CSCC[C@H](N)C(=O)N[C@@H](CO)C(=O)O)OC(=O)CCCCCCCCCCCCCCC`, the EC50 in data set [1] was above 1000 nM.

As to `CCCCCCCCCCCCCC(=O)OC[C@H](CSC[C@H](N)C(=O)N[C@@H](CO)C(=O)O)OC(=O)CCCCCCCCCCCCC`, the EC50 in data set [1] came out at 0.56 nM.

On to `CCCCCCCCCCCCCCCC(=O)O[C@H](COC(=O)CNCCCNCCCCNCCCN)CSC[C@H](N)C(=O)N[C@@H](CO)C(=O)O`, for which the EC50 in data set [1] was found to be 3.23 nM. Moreover, the solubility entry in data set [4] is recorded as “soluble”.

Consider `CCCCCCCCCCCCCCCC(=O)OCC(CSC[C@H](N)C(=O)N[C@@H](CO)C(=O)O)OC(=O)CCCCCCCCCCCCCCC` (mixture of isomers), for which the outcome in data set [2] and in data set [3] was Active.

With `CCCCCCCCCCCCCCCC(=O)OC[C@H](CSC[C@H](N)C(=O)NCC(=O)OC(C)C)OC(=O)CCCCCCCCCCCCCCC`, the EC50 in data set [1] came out at 0.45 nM.

With `CCCCCCCCCCCCCCCC(=O)OCCCSC[C@H](N)C(=O)N[C@@H](CO)C(=O)OC`, the EC50 in data set [1] was above 1000 nM.

For `CCCCCCCCCCCCCCCC(=O)OC[C@H](CSC(C)(C)[C@H](N)C(=O)N[C@@H](CO)C(=O)O)OC(=O)CCCCCCCCCCCCCCC`, the EC50 in data set [1] was above 1000 nM.

Consider `CCCCCCCCCCCCCCCCCC(=O)OC[C@H](CSC[C@H](N)C(=O)N[C@@H](CO)C(=O)O)OC(=O)CCCCCCCCCCCCCCCCC`, for which, in data set [1], the EC50 came to 1.47 nM.

As for `CCCCCCCCCCCCCCCCOC(=O)CCSC[C@H](N)C(=O)N[C@@H](CO)C(=O)OC`, the EC50 in data set [1] is above 1000 nM.

With `CCCCCCCCCCCCCCCC(=O)OC[C@H](CSCCC(=O)N[C@@H](CO)C(=O)OC)OC(=O)CCCCCCCCCCCCCCC`, the EC50 in data set [1] was above 1000 nM.

Values taken from ChEMBL document CHEMBL1921718, “Structure-activity relationships in toll-like receptor 2-agonists leading to simplified monoacyl lipopeptides” (J Med Chem, 2011).
